# Measured values from ChEMBL document CHEMBL4257550, “Novel hybrids derived from aspirin and chalcones potently suppress colorectal cancer in vitro and in vivo” (Medchemcomm, 2018).
# Active and inactive are the calls of the source. The rule behind the calls is not given here.
# Assays:
# [1] = tested on: HCT-8; experiment: Antiproliferative activity against human HCT8 cells at 10 uM after 72 hrs by MTT assay relative to control; type: functional
# Procedure, shortened: (§1)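 Cells treated with or without compound at 10 μM for 72 h, proliferation measured by MTT (4 h, formazan in DMSO, 570 nm). Inhibition (%) relative to untreated cells; mean ± SD of three independent experiments.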
# [2] = tested on: DLD-1; experiment: Antiproliferative activity against human DLD1 cells at 10 uM after 72 hrs by MTT assay relative to control; type: functional; procedure, shortened: as §1
# [3] = tested on: HCT-8; experiment: Antiproliferative activity against human HCT8 cells after 72 hrs in presence of ASA by MTT assay; type: functional, cell-based; conditions: HCT-8, 72 h
# Procedure, shortened: (§2)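 HCT-8, DLD-1 and CCD841 cells seeded in 96-well plates, exposed to vehicle or compound for 72 h. MTT (5 mg/mL in PBS) added for a further 4 h, formazan dissolved in DMSO, absorbance read at 570 nm. IC50 taken as the concentration inhibiting 50% of proliferation; mean ± SD of three independent experiments.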
# [4] = tested on: HCT-8; experiment: Antiproliferative activity against human HCT8 cells after 72 hrs by MTT assay; type: functional, cell-based; conditions: HCT-8, 72 h; procedure, shortened: as §2
# [5] = tested on: DLD-1; experiment: Antiproliferative activity against human DLD1 cells after 72 hrs in presence of ASA by MTT assay; type: functional, cell-based; conditions: DLD-1, 72 h; procedure, shortened: as §2
# [6] = tested on: DLD-1; experiment: Antiproliferative activity against human DLD1 cells after 72 hrs by MTT assay; type: functional, cell-based; conditions: DLD-1, 72 h; procedure, shortened: as §2
IC50 [3] [µM],IC50 [4] [µM],IC50 [5] [µM],IC50 [6] [µM],SMILES,Activity [1],Activity [2]
,,,,COc1cccc(/C=C/C(=O)c2ccc(Cl)cc2)c1OC(=O)c1ccccc1OC(C)=O,Active,Active
,,,,CC(=O)Oc1ccccc1C(=O)Oc1ccccc1/C=C/C(=O)c1ccc(C#N)cc1,Active,Active
,,,,CC(=O)Oc1ccccc1C(=O)Oc1ccc(C)cc1/C=C/C(=O)c1ccc(Cl)cc1,Active,Active
,,,,CC(=O)Oc1ccccc1C(=O)Oc1ccc(Br)cc1/C=C/C(=O)c1ccc(Cl)cc1,Active,Active
,,,,CC(=O)Oc1ccccc1C(=O)Oc1ccc(Cl)cc1/C=C/C(=O)c1ccc(Cl)cc1,Active,Active
6.3,19.7,6.9,14.7,COc1ccc(O)c(/C=C/C(=O)c2ccc(Cl)cc2)c1,,
,,,,COc1ccc(C(=O)/C=C/c2ccccc2OC(=O)c2ccccc2OC(C)=O)cc1,Active,Active
,,,,CC(=O)Oc1ccccc1C(=O)Oc1ccccc1/C=C/C(=O)c1ccc(Br)cc1,Active,Active
,,,,COc1ccc(/C=C/C(=O)c2ccc(Cl)cc2)c(OC(=O)c2ccccc2OC(C)=O)c1,Active,Active
